Data set [1] is described as follows: Aqueous solubility in PBS buffer at pH 7.4 by HPLC method. The settings on record: PBS buffer, read-out: solubility. It is filed as physicochemical. The essentials:
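Compound at 200 μM final in 2% DMSO in PBS pH 7.4, shaken 24 h at room temperature; quantified by HPLC with photodiode array detection at 230 nm; duplicate, mean reported.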

The nature of data set [2]: Permeability across apical to basolateral side in human Caco2 cells incubated for 1 hr at 37 degC by HPLC-MS/MS method. It counts as ADME, cell-based. As to conditions: Caco-2. The essentials:
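TC7 (Caco-2 subclone) monolayer; 10 μM compound in 1% DMSO in HBSS-MES pH 6.5 on apical donor side, basolateral receiver pH 7.4; shaken 1 h at 37 °C; receiver sampled, HPLC-MS/MS; duplicate means.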
A general note: Caco-2 monolayers are a common model of the intestinal barrier.

For data set [3], the system named is Mycobacterium tuberculosis. Kind of data set: Antitubercular activity against non-replicating Mycobacterium tuberculosis H37Rv incubated for 10 days by LORA method. As to conditions: 240 h. It is filed as functional. An outline of the steps: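 H37Rv carrying pFCA-luxAB was adapted to low oxygen by gradual self-depletion in a sealed, slowly stirred flask. It was then exposed to compounds for 10 days under anaerobic conditions. Cultures recovered for 28 h in ambient oxygen before n-decanal substrate was added and luminescence read. MIC was the lowest concentration giving a 90% reduction in luminescence versus untreated controls.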

In another data set the test system is Vero. As to the kind of experiment: Cytotoxicity against african green monkey Vero cells. It is filed as cell-based, Chlorocebus sabaeus. The settings on record: Chlorocebus sabaeus, Vero; read-out: IC50.
Data set [4] is described as follows: Permeability across basolateral to apical side in human Caco2 cells incubated for 1 hr at 37 degC by HPLC-MS/MS method. It counts as ADME, cell-based. As to conditions: Caco-2.
In data set [5] the test system is Mycobacterium tuberculosis. As to the kind of experiment: Antitubercular activity against Mycobacterium tuberculosis H37Rv incubated at 37 degC for 14 days in presence of 40% human serum by microplate alamar blue assay. As to conditions: 336 h. It counts as functional. An outline of the steps: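 This is the MABA run in 7H9 broth containing 40% human serum. Compounds were 2-fold serially diluted, and wells were inoculated with H37Rv at 2 × 10⁵ CFU/mL. Incubation was at 37 °C for 14 days, then Alamar Blue was added. MIC was the lowest concentration preventing the blue-to-pink colour change.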
On the technique in general: Resazurin is reduced to fluorescent resorufin, in cell work by metabolically active cells.

The nature of data set [6]: Solubility in simulated intestinal fluid at pH 7.6 by HPLC method. It counts as physicochemical. The essentials:
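Simulated intestinal fluid medium; each analogue 200 μM final in 2% DMSO, shaken 24 h at room temperature, then HPLC with photodiode array read at 230 nm; duplicate, means given.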

The test system of data set [7] is Mycobacterium tuberculosis. As to the kind of experiment: Antitubercular activity against Mycobacterium tuberculosis H37Rv incubated at 37 degC for 7 days by microplate alamar blue assay. It is filed as functional. The settings on record: for MIC: Mycobacterium tuberculosis, H37Rv, 168 h. The essentials:
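Mtb H37Rv was grown in 7H9 broth with glycerol, Casitone, 10% OADC and 0.05% Tween 80 to OD600 0.4. Compounds were 2-fold serially diluted from DMSO stocks in 7H9, and wells were inoculated at 2 × 10⁵ CFU/mL. After 7 days at 37 °C, Alamar Blue was added and read after a further 24 h. MIC was the lowest concentration preventing the blue-to-pink change.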

The nature of data set [8]: Solubility in simulated gastric fluid at pH 1.5 by HPLC method. It is filed as physicochemical. The essentials: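 Compound at 200 μM final in 2% DMSO in simulated gastric fluid, shaken 24 h at room temperature; HPLC-photodiode array detection at 230 nm; duplicate means.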
Data set [9] can be described thus: Metabolic stability in human liver microsomes assessed as parent compound remaining at 1 uM incubated for 1 hr by HPLC-MS/MS method. It counts as ADME, Microsome. The settings on record: read-out: Stability. The essentials: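 Pooled mixed-gender human liver microsomes (0.3 mg/mL protein), 1 μM compound with NADP-regenerating system in phosphate buffer pH 7.4, 1 h at 37 °C; parent measured at start and end by HPLC-MS/MS; duplicate means.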
On the technique in general: Liver microsomes are a subcellular fraction often used to study metabolism.

Data set [10] is described as follows: Efflux ratio in human Caco2 cells incubated for 1 hr at 37 degC by HPLC-MS/MS method. It is filed as ADME, cell-based. As to conditions: Caco-2.
In a further data set the target is CYP2C19 (Homo sapiens, UniProt P33261). Kind of data set: Inhibition of human recombinant CYP2C19 at 10 uM incubated for 60 mins at 37 degC using 3-cyano-7-ethoxycoumarin substrate. As to conditions: recombinant CYP2C19, probe 3-cyano-7-ethoxycoumarin. It is filed as ADME.
A short description of data set [11]: Protein binding in human plasma at 10 uM incubated for 8 hrs at 37 degC by equilibrium dialysis method. It is filed as ADME, cell-free. The settings on record: read-out: PPB (converted). The essentials:
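Equilibrium dialysis: 10 μM compound in 1% DMSO in human plasma vs 0.05 M phosphate buffer pH 7.5 across 12–14 K cutoff membrane, at least 8 h at 37 °C; HPLC-photodiode detection at 230 nm; duplicate means.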

For another data set, the target named is CYP2C9 (Homo sapiens, UniProt P11712). As to the kind of experiment: Inhibition of human recombinant CYP2C9 at 10 uM incubated for 80 mins at 37 degC using 7-methoxy-4-trifluoromethylcoumarin substrate. It is filed as ADME. The settings on record: recombinant CYP2C9, probe 7-methoxy-4-trifluoromethylcoumarin.
The next data set concerns the target CYP3A4 (Homo sapiens, UniProt P08684). Kind of data set: Inhibition of human recombinant CYP3A4 at 10 uM incubated for 30 mins at 37 degC using 7-benzyloxy-4-(trifluoromethyl)coumarin substrate. It is filed as ADME. The settings on record: recombinant CYP3A4, probe 7-benzyloxy-4-(trifluoromethyl)coumarin.
A short description of data set [12]: Distribution coefficient, log D of the compound between n-octanol and PBS buffer at pH 7.4 incubated for 1 hr by shake flask method. It is filed as physicochemical. The essentials: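 Partition between n-octanol and PBS pH 7.4 after 1 h shaking at room temperature; phases analysed by HPLC with photodiode detection; logD = log10 of organic/aqueous amount.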

Each structure is given as a SMILES string. ≈ marks a conversion by molar mass, not a printed value. Bounds are passed on as bounds.

Sequence of CYP3A4 (P08684 whole entry): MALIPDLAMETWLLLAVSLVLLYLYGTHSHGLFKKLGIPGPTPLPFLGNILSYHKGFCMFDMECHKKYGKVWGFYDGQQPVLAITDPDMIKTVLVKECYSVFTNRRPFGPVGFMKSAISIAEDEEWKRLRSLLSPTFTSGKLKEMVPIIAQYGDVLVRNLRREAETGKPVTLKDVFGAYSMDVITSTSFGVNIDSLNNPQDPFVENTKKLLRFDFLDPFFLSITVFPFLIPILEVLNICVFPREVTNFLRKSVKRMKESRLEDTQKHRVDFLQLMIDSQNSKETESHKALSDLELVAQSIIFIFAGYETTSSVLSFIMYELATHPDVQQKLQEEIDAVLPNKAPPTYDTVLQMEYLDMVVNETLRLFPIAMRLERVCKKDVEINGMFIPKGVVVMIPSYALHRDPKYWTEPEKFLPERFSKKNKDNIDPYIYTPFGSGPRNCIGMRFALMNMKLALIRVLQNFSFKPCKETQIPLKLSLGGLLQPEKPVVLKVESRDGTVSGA
Sequence of CYP2C9 (P11712 whole entry): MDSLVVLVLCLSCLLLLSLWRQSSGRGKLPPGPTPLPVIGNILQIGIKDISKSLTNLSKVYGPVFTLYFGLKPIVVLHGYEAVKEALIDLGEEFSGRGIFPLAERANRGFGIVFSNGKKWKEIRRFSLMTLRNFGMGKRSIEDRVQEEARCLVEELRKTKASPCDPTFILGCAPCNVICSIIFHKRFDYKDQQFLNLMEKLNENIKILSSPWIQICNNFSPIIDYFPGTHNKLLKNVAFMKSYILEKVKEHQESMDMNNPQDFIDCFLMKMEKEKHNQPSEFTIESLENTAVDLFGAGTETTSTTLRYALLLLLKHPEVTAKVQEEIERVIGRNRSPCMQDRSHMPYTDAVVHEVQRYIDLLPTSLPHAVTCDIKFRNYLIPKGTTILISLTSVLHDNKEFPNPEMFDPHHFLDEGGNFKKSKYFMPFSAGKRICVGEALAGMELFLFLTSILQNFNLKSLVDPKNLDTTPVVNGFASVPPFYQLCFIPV
Sequence of CYP2C19 (P33261 whole entry): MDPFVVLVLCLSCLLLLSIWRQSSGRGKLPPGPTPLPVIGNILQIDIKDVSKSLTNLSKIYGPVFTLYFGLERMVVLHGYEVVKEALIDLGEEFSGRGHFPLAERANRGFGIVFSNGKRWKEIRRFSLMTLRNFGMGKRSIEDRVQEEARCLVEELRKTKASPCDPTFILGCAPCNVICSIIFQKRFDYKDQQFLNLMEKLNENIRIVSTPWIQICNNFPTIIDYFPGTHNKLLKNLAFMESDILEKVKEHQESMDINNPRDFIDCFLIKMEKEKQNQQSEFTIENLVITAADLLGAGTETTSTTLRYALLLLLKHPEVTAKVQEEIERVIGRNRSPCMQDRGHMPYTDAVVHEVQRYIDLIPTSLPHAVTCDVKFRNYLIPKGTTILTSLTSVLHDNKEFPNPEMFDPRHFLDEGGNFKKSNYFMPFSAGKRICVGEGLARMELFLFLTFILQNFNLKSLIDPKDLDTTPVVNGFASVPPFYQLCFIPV

In general, solubility refers to the concentration that dissolves in the medium under given conditions. One may read the Papp A→B as the apparent permeability from the apical to the basolateral side of a cell layer. By MIC90 is commonly meant the lowest concentration that inhibits either 90% of growth or 90% of the strains tested, depending on the study. As usually defined, the IC50 is the concentration that gives 50% inhibition. As a reminder, the Papp B→A is the apparent permeability from the basolateral to the apical side of a cell layer. The term MIC denotes the lowest concentration found to suppress growth. The term efflux ratio denotes the permeability from basolateral to apical divided by that in the opposite direction, in the common usage. Regarding `O=C1c2cc(Cl)ccc2-n2c1nc1cc(F)ccc1c2=O`, the solubility was 1.1 µM (≈ 0.331 µg/mL) in data set [1], 10.3 µM (≈ 3.1 µg/mL) in data set [6] and 2.5 µM (≈ 0.752 µg/mL) in [8]. The Papp A→B at 1 h in data set [2] came out at 285 nm/s. The compound further displayed an MIC90 in data set [3] greater than 50 mg/L. Moreover, the IC50 in the data set with Vero is greater than 50 mg/L. Besides, in data set [4], the basolateral-to-apical permeability (Papp B→A) at 1 h stood at 127 nm/s. The MIC in data set [5] came out at 0.5 mg/L; in data set [7] it was 0.5 mg/L (≈ 1.66 µM). The compound also yielded an MBC90 in data set [7] of 0.25 mg/L (≈ 0.831 µM). Moreover, the remaining at 1 h, 1 µM in data set [9] came out at 91%. The efflux ratio at 1 h in [10] is greater than 1.
In general, inhibition refers to the share of the control response that was lost under treatment. A word on the logD: it is the decadic logarithm of the distribution of all forms, ionised or not, between an organic phase and buffer at a given pH. `CCOC(=O)c1ccc2c(c1)C(=O)c1nc3ccccc3c(=O)n1-2`: the inhibition at 1 h, 10 µM at CYP2C19 was determined as 10%. Further, the solubility was 3.8 µM (≈ 1.22 µg/mL) in data set [1], 11.1 µM (≈ 3.56 µg/mL) in [6] and 1.5 µM (≈ 0.48 µg/mL) in data set [8]. The compound further returned a Papp A→B at 1 h in data set [2] of 42 nm/s. Besides, the fraction unbound at 8 h, 10 µM in [11] was 0.016. Also, the inhibition at 80 min, 10 µM at CYP2C9 was found to be 38%. Moreover, on CYP3A4, the inhibition at 0.5 h, 10 µM worked out at 5%. The IC50 in the data set with Vero is greater than 16 mg/L. Further, the basolateral-to-apical permeability (Papp B→A) at 1 h in data set [4] was 8 nm/s. The minimum inhibitory concentration (MIC) in data set [5] turned out to be 1 mg/L; in [7], 0.5 mg/L (≈ 1.56 µM). This compound also displayed a logD at 1 h in data set [12] of 2.94. Further, the remaining at 1 h, 1 µM in [9] stood at 0%.
In the case of `O=C1c2cc(Cl)ccc2-n2c1nc1ccccc1c2=O`, the inhibition at 1 h, 10 µM on CYP2C19 worked out at 13%. Also, the solubility in data set [1] was 3.3 µM (≈ 0.933 µg/mL); in data set [6], 16.7 µM (≈ 4.72 µg/mL); in data set [8], 26.8 µM (≈ 7.58 µg/mL). Further, in [3], the MIC90 is greater than 50 mg/L. The inhibition at 80 min, 10 µM on CYP2C9 amounted to 38%. For the same compound, the inhibition at 0.5 h, 10 µM at CYP3A4 was determined as 10%. In addition, the IC50 in the data set on Vero was greater than 50 mg/L. For the same compound, the figures for the MIC in data set [5] and in data set [7] were 0.25 mg/L and 0.125 mg/L (≈ 0.442 µM), respectively. The same compound had a logD at 1 h in data set [12] of 2.76. The compound also displayed an MBC90 in data set [7] of 0.125 mg/L (≈ 0.442 µM).
On to `O=C1c2cc([N+](=O)[O-])ccc2-n2c1nc1ccccc1c2=O`, for which the results for the solubility in data set [1], in [6] and in data set [8] were 64.3 µM (≈ 18.9 µg/mL), 152 µM (≈ 44.5 µg/mL) and 5.1 µM (≈ 1.5 µg/mL), respectively. Besides, the fraction unbound at 8 h, 10 µM in data set [11] was 0.031. In addition, the MIC90 in data set [3] amounted to 2.4 mg/L (≈ 8.18 µM). Besides, in the data set with Vero, the IC50 came to 28 mg/L (≈ 95.5 µM). The MIC in [5] was determined as 0.5 mg/L; in data set [7], 0.032 mg/L (≈ 0.109 µM). In data set [7], this compound showed an MBC90 of 0.25 mg/L (≈ 0.853 µM). The remaining at 1 h, 1 µM in data set [9] came to 33%.
Take `O=C1c2cc(Br)ccc2-n2c1nc1ccccc1c2=O`: the values for the solubility in [1], in [6] and in [8] were 2.6 µM (≈ 0.851 µg/mL), 92.9 µM (≈ 30.4 µg/mL) and 2.3 µM (≈ 0.752 µg/mL), respectively. In data set [2], the Papp A→B at 1 h came to 238 nm/s. This compound also yielded an MIC90 in data set [3] greater than 50 mg/L. In addition, in the data set with Vero, the IC50 is 35 mg/L (≈ 107 µM). Besides, the Papp B→A at 1 h in [4] was 76 nm/s. Further, the MIC in data set [5] stood at 0.5 mg/L; in data set [7] it was 0.125 mg/L (≈ 0.382 µM). In [9], the remaining at 1 h, 1 µM is 59%. The efflux ratio at 1 h in [10] was greater than 1.
As to `O=C1c2ccccc2-n2c1nc1ccc(Br)cc1c2=O`, the inhibition at 1 h, 10 µM at CYP2C19 was determined as 10%. In addition, the MIC90 in data set [3] was greater than 50 mg/L. Moreover, the inhibition at 80 min, 10 µM at CYP2C9 turned out to be 20%. Moreover, the inhibition at 0.5 h, 10 µM at CYP3A4 amounted to 10%. For the same compound, in the data set with Vero, the half-inhibitory concentration (IC50) is greater than 50 mg/L. Moreover, the MIC in [5] worked out at 0.5 mg/L; in data set [7] it was 0.25 mg/L (≈ 0.764 µM). In data set [12], this compound had a logD at 1 h of 1.69. The solubility in data set [6] is 49.4 µM (≈ 16.2 µg/mL). In addition, the MBC90 in data set [7] is 0.5 mg/L (≈ 1.53 µM).

The values are drawn from ChEMBL document CHEMBL2346548, “Design, synthesis, and structure-activity relationship studies of tryptanthrins as antitubercular agents” (J Nat Prod, 2013).
